Reference: ChEMBL document CHEMBL4715734, “Discovery of the Potent and Selective M1 PAM-Agonist N-[(3R,4S)-3-Hydroxytetrahydro-2H-pyran-4-yl]-5-methyl-4-[4-(1,3-thiazol-4-yl)benzyl]pyridine-2-carboxamide (PF-06767832): Evaluation of Efficacy and Cholinergic Side Effects” (J Med Chem, 2016)
Values after ≈ are worked out from the molar mass of the structure shown. Active and inactive are the calls of the source. The rule behind the calls is not given here.

Assays:
[1] = Unbound plasma concentration in scopolamine-induced Wistar rat model at 0.1 mg/kg, po measured after 1 hr; type: ADME, organism-based; conditions: in vivo
[2] = molecular target: T1, Muscarinic acetylcholine receptor M3 (Homo sapiens, UniProt P20309); test: Positive allosteric modulation of human recombinant muscarinic M3 receptor stably expressed in CHO cells assessed as increase in Ach-induced accumulation of intracellular calcium level upto 10 uM incubated for 10 mins followed by addition of Ach at EC20 concentration by Fluo-8AM dye based FLIPR TETRA method
[3] = molecular target: T2, Muscarinic acetylcholine receptor M1 (Homo sapiens) (UniProt P11229); test: Positive allosteric modulation of human muscarinic M1 receptor expressed in CHO cells assessed as increase in ACh-induced displacement of [3H]-NMS from M1 receptor at 10 uM by scintillation counting method relative to Ach alone; type: cell-based; conditions: filed as positive allosteric modulator
T2 sequence (whole entry): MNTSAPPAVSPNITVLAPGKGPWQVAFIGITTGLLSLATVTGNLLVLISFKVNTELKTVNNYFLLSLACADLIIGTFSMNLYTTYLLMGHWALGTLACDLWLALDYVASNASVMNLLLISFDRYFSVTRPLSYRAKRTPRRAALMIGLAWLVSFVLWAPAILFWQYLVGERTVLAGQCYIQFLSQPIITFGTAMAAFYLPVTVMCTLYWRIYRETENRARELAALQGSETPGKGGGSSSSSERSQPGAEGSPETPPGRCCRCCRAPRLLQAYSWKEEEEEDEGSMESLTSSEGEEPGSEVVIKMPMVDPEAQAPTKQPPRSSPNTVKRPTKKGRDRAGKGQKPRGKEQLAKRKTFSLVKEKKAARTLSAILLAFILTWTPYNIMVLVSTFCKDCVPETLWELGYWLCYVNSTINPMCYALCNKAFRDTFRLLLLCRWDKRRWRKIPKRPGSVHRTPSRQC

[4] = Toxicity in po dosed dog assessed as NOAEL using spray-dried dispersion formulation; type: organism-based, Canis lupus familiaris; conditions: in vivo
[5] = Unbound brain concentration in […] in Sprague-Dawley rat model at 0.32 mg/kg, sc measured after 1.67 hrs; type: ADME, organism-based; conditions: in vivo
Outline: (§1)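 Randomly selected animals (N=2/dose) at the end of the rat PPI study, T = 1.67 h. Dosed subcutaneously as a suspension in 0.5% methylcellulose in water. Plasma and brain concentrations were averaged.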

[6] = Unbound plasma concentration in amphetamine-induced C57BL/6J mouse model of hyperlocomotion at 3.2 mg/kg, sc measured after 1 hr; type: ADME, organism-based; conditions: in vivo
Outline: (§2)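 Satellite PK animals from the mouse aLMA study, N=2/dose. Dosed subcutaneously with a solution in 5/15/80 DMSO/Solutol/water. Plasma and brain were sampled at T = 1 h.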

[7] = Toxicity in male Beagle dog assessed as increase in blood pressure at 3 mg/kg, po observed upto 9 hrs post last dose by telemetry; type: organism-based, Canis lupus familiaris; conditions: in vivo
Outline: (§3)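 Crossover telemetry study in dogs at three oral doses (0.3, 1 and 3 mg/kg), N=4. Endpoints were blood pressure, maximum systolic left ventricular pressure, LV +dP/dt max, activity, heart rate, and RR, QT and QTc intervals, followed up to 9 h post dose.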

[8] = Ratio of AUC in C57BL/6 mouse brain to plasma at 1 mg/kg, sc; type: ADME, organism-based; conditions: brain and plasma, read-out: Ratio AUC
[9] = molecular target: Dual 3',5'-cyclic-AMP and -GMP phosphodiesterase 11A (Homo sapiens, UniProt Q9HCR9); test: Inhibition of PDE11A4 (unknown origin)
[10] = Ratio of fAUC in C57BL/6 mouse brain to plasma; type: ADME, cell-free; conditions: brain and plasma, read-out: Ratio AUC
[11] = Unbound brain concentration in amphetamine-induced C57BL/6J mouse model of hyperlocomotion at 0.32 mg/kg, sc measured after 1 hr; type: ADME, organism-based; conditions: in vivo; outline: as §2
[12] = fCmax in dog at 5 mg/kg, po using spray-dried dispersion formulation; type: ADME, organism-based, Canis lupus familiaris; conditions: in vivo
[13] = Unbound plasma concentration in scopolamine-induced Wistar rat model at 1 mg/kg, po measured after 1 hr; type: ADME, organism-based; conditions: in vivo
Outline: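 Plasma sampled 1 h after oral dosing in satellite animals (N=2/dose) given the same dosing solution as the water-maze study (suspension in 0.5% methylcellulose in water); unbound concentration reported as the group average.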

[14] = Toxicity in male Beagle dog assessed as decrease in RR interval at 3 mg/kg, po administered as single dose observed upto 9 hrs post last dose by telemetry; type: organism-based, Canis lupus familiaris; conditions: in vivo; outline: as §3
[15] = molecular target: T2, Muscarinic acetylcholine receptor M1 (Homo sapiens); test: Binding affinity to muscarinic M1 receptor (unknown origin) assessed as recruitment of beta-arrestin by measuring binding constant by Path Hunter assay; type: cell-based; conditions: CHO, filed as positive allosteric modulator
[16] = Toxicity in dog assessed as emesis at 3 mg/kg, po using spray-dried dispersion formulation; type: organism-based, Canis lupus familiaris; conditions: in vivo
Outline: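 Dogs received single escalating oral doses as a spray-dried dispersion (10% drug loading with HPMCAS-M). The dispersion was suspended in 0.5 wt% methylcellulose/0.5 wt% HPMCAS in 20 mM tris buffer, pH 7.4. One dog per sex per dose was used, and clinical signs were recorded.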

[17] = Toxicity in male Beagle dog assessed as change in CV end points at 0.3 mg/kg, po by telemetry; type: organism-based, Canis lupus familiaris; conditions: in vivo; outline: as §3
[18] = Unbound brain concentration in CD-1 mouse at 3.2 mg/kg, sc measured after 2 hrs by LC-MS/MS analysis; type: ADME, organism-based; conditions: in vivo
[19] = Unbound plasma concentration in […] in Sprague-Dawley rat model at 1 mg/kg, sc measured after 1.67 hrs; type: ADME, organism-based; conditions: in vivo; outline: as §1
[20] = Thermodynamic solubility of compound at pH 6.5; type: physicochemical; conditions: buffer, read-out: Therm_solubility
[21] = molecular target: T1, Muscarinic acetylcholine receptor M3; test: Positive allosteric modulation of muscarinic M3 receptor (unknown origin) assessed as increase in ACh-induced displacement of [3H]-NMS from M2 receptor
Outline: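 Cell lines expressing M2 or M3 were used for [3H]NMS binding. Inhibition of binding by ACh was measured in the presence of fixed compound concentrations of 10, 3, 1, 0.3, 0.1 and 0 µM.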

Rattus norvegicus = test: Reversal of amphetamine-induced prepulse inhibition in Sprague-Dawley rat at 1 mg/kg, sc administered 30 min before testing followed by administration of amphetamine 15 mins prior to testing; type: functional, organism-based
Outline: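 In rats with amphetamine-disrupted prepulse inhibition, the compound was dosed sc as a suspension in 0.5% methylcellulose in water. Startle reflex and PPI alone were also assessed, and the analysis used the collapsed data set. Plasma and brain levels were taken from randomly chosen animals (N=2/dose) at the end of the study (1.67 h).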

[22] = Unbound brain concentration in scopolamine-induced Wistar rat model at 0.1 mg/kg, po measured after 1 hr; type: ADME, organism-based; conditions: in vivo
[23] = fCmax in rat at 30 mg/kg, po administered for 14 days; type: ADME, organism-based; conditions: in vivo, 336 h, time 14 day
Outline: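 2-week repeat oral dosing in rats, 0.5% methylcellulose formulation; N=4/sex/dose; doses 3, 10, 30 (males)/15 (females) mg/kg; unbound exposures reported per dose and sex.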

[24] = Ratio of fAUC in CD-1 mouse brain to plasma at 1 to 10 mg/kg, sc measured after 2 hrs by LC-MS/MS analysis; type: ADME, organism-based; conditions: brain and plasma, dose 1-10 mg/kg, read-out: Ratio AUC

T1 sequence (P20309 whole entry): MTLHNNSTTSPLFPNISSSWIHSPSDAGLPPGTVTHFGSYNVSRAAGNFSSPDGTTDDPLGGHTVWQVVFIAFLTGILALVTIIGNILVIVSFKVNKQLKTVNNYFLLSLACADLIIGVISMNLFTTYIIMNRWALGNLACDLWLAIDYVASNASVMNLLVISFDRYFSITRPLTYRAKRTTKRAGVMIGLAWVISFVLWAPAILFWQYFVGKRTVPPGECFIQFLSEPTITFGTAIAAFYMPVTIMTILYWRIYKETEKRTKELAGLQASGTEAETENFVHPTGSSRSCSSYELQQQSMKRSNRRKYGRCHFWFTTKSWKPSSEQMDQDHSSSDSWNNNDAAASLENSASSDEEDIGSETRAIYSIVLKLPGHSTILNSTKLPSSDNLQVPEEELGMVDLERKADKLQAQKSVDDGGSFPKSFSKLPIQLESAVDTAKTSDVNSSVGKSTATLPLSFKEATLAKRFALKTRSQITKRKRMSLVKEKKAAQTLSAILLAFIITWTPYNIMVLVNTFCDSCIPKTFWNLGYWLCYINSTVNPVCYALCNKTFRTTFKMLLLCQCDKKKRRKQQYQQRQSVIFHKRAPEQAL
Dual 3',5'-cyclic-AMP and -GMP phosphodiesterase 11A, sequence (Q9HCR9 whole entry): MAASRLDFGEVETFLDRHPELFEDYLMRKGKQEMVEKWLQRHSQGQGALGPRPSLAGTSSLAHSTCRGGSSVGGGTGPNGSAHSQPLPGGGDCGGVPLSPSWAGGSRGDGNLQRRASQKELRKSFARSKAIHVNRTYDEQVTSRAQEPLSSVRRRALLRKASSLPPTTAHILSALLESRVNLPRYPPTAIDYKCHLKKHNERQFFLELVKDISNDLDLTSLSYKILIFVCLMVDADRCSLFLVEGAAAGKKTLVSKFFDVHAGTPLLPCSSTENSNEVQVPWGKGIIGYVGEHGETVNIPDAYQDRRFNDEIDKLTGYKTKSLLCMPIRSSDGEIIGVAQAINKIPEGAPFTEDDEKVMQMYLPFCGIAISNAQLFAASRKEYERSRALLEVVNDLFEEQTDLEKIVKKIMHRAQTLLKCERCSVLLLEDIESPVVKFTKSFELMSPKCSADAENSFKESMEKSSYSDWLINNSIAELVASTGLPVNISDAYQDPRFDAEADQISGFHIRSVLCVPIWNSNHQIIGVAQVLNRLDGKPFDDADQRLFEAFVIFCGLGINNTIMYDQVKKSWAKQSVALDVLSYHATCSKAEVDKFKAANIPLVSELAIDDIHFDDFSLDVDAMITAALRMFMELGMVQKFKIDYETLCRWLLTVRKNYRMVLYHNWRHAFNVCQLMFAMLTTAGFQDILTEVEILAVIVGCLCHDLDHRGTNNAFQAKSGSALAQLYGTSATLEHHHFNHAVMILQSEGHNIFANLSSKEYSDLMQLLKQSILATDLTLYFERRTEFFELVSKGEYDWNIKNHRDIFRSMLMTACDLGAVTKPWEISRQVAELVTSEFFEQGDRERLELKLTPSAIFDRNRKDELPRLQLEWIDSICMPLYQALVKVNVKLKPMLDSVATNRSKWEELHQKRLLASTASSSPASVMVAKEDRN

**Q.** What does the source list for `Cc1cnc(C(=O)N[C@H]2CCOC[C@@H]2O)cc1Cc1ccc(-c2cscn2)cc1`?
**A.** Cp(f) [1]: 0.9 nM; Activity [2]: Not Active; fold change (FC) [3]: 339; NOAEL [4]: 5 mg/kg; Drug uptake(free) [5]: 4.3 nM; Cp(f) [6]: 255 nM; Activity [7]: 7 mmHg; Kp [8]: 0.2; IC50 [9]: 4.94 µM; Kp uu [10]: 0.34; Drug uptake(free) [11]: 6.38 nM; fCmax [12]: 659 nM; Cp(f) [13]: 19.6 nM; Activity [14]: Toxic; Kb [15]: 5 µM; Activity [16]: Toxic; Activity [17]: Non-Toxic; Drug uptake(free) [18]: 52.8 nM; Cp(f) [19]: 45.6 nM; solubility thermodynamic [20]: 2.7 µg/mL (≈ 6.59 µM); Activity [21]: Not Active; Activity (Rattus norvegicus): Active; Drug uptake(free) [22]: 0.31 nM; fCmax [23]: 1221 nM; Kp uu at 2 h [24]: 0.34
